Source: PubChem (several laboratories)
An excerpt weighted towards active compounds, which were near 2.5% of everything screened.
NPY2 pot ag – potentiates or activates human NPY-Y2 receptor. cells expressing NPY-Y2, potentiator/agonist read-out. 220,000 compounds, 0.45% hits. activation, % at 3.6 µM. P49146; in the data active = activation above about 27%;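 also: cells stimulated with NPY near EC25 plus isoproterenol at EC100; 0% = vehicle plus submaximal agonist and 100% = vehicle plus saturating agonist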
NPY Y1 blocker – blocks the human neuropeptide Y Y1 receptor; inhibition, % at 3.6 µM; HEK293-CNG Y1 cells, membrane potential fluorescence; NPY at EC95, then isoproterenol; P25929; 200,000 compounds, 1% hits;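 active = inhibition above the campaign mean inhibition of all tested compounds plus 3 SD, cut at about 20% in these data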;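 also: 0% = DMSO wells given NPY plus isoproterenol and 100% = isoproterenol alone without NPY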
Target sequence (P25929 whole entry, looked up): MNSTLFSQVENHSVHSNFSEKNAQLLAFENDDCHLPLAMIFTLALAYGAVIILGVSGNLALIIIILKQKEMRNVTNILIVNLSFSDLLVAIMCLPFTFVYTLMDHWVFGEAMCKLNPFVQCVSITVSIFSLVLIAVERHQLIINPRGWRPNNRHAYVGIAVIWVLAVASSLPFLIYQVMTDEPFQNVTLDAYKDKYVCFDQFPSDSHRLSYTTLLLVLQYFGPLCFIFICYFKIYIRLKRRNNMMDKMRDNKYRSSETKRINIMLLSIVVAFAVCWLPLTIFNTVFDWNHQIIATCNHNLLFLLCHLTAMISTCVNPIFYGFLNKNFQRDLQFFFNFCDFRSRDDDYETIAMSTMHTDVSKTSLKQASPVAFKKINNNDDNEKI
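Test system: HEK293 cells co-expressing NPY Y1 receptor and cyclic-nucleotide gated channel; Also added: NPY (25 nM), isoproterenol (1 µM), Ro 20-1724 (25 µM); Compound dosing: one concentration, 3.6 µM, in 0.4% DMSO; Timing: dye 3 h, compound 60 min room temperature, stimulation 45 min; Technique: Membrane-potential fluorescent dye readout.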
Insulin prom inh – TRM-6 insulin promoter activity inhibition. TRM-6 cells, insulin promoter-eGFP reporter, imaging; reporter expression induced with tamoxifen. inhibition, % at 2 µM. 130,000 compounds, 0.9% hits. AID 1273;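 active = inhibition above the mean plus 3 SD, with well images judged a real hit on visual review, cut at about 60% in these data, passing the limit was not always enough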
NPY-Y1 PAM-ag – potentiates or activates human NPY-Y1 receptor. 220,000 compounds, 0.37% hits. activation, % at 3.6 µM. NPY-Y1 expressing cells, potentiator/agonist activation. AID 1304; in the data active = activation above about 33%, passing the limit was not always enough;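 also: cells stimulated with NPY at EC10 then isoproterenol at EC100; 0% = low agonist plus stimulus and 100% = saturating agonist plus stimulus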
NPY Y2 blocker – NPY-Y2 (human) receptor antagonism; 140,000 compounds, 0.99% hits; NPY-Y2 expressing cells, antagonist mode; P49146; inhibition, % at 2.7 µM; in the data active = inhibition above about 17%;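 also: 0% = vehicle with agonist challenge and 100% = reference antagonist with challenge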
Ins promoter up – MIN6 insulin promoter up-regulation | MIN6 insulin promoter-GFP reporter, high-content imaging; hits give high values | z-score at 5 µM | 190,000 compounds, 0.3% hits | AID 1625;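 active = z-score above 3 at 5 µM with at least 500 cells counted in the well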
The depositor's hits bear a star; ? = inconclusive; . = not tested or not shown.

SMILES	NPY2 pot ag	NPY Y1 blocker	Insulin prom inh	NPY-Y1 PAM-ag	NPY Y2 blocker	Ins promoter up
CC(C)CCc1noc(CN(CC2CCC2)CC2CCCO2)n1 (configuration not stated)	-6	.	.	-24	.	-0.6
CC(C)CC(=O)Nc1cc(NC(=O)CC(C)C)cc(C(=O)NC(C)(C)C)c1	-8	6	-37	1	1	.
CCCCn1c(C)nc2c(=O)n(C)c(=O)[nH]c21	2	-2	73*	-12	0	-0.07
CC1C[N+](=C2C=C(N3CCOCC3)CC(C)(C)C2)CC(C)O1 (configuration not stated)	-12	.	.	-20	.	.
COc1ccc(CNC(=O)NC(C)(C)c2cccc(C(C)(C)NC(=O)NCc3ccc(OC)cc3)c2)cc1	-4	1	-35	0	4	-0.34
CC(NS(=O)(=O)c1cccc(Cl)c1)C(=O)Nc1ccc(-c2nc3ccccc3s2)cc1 (configuration not stated)	20	-10	-20	55*	-3	-0.24
COC(=O)c1ccc(COC(=O)CNS(=O)(=O)c2ccc(C)cc2)cc1	10	-6	73*	-11	.	-0.18
Cc1nc2sc(C(=O)OC(C)C)c(N)c2c(C)c1C	-5	-2	100*	12	.	-0.25
COC(=O)c1[nH]c2cccc(OC)c2c1NC(=O)CN1CCN(c2cccc(OC)c2)C(C)C1 (configuration not stated)	-7	2	12	-4	2	-1.5
COc1cccc(NC(=O)c2ccccc2-c2nc(-c3cccc(C)c3)no2)c1	-33	37*	-57	-108	23*	-0.02
COc1ccc(NS(=O)(=O)c2cccc(NC(=O)c3ccc(Cl)nc3)c2)cc1	14	16	-29	-21	.	-0.38
CC(C)CCNC(=O)NC(=O)COC(=O)C1=COCCO1	16	-2	78*	-5	2	.
CNC(=O)NC(=O)COC(=O)/C=C/c1cccc(Br)c1	-3	11	33	-2	.	1
N#Cc1nc(Cc2ccccc2)oc1N1CCN(c2cccc(Cl)c2)CC1	17	8	-29	-29	0	0.56
CCCCc1nc2ccccc2[nH]1	14	-5	89*	-5	.	-0.11
COc1ccc(C2C(C(=O)c3ccccc3)=C(C)Nc3nc4ccccc4n32)c(OC)c1 (configuration not stated)	13	0	-46	10	1	3.8*
COc1cc(CNCCCN2CCOCC2)c(Br)cc1OCC(=O)Nc1ccccc1C	0	11	-95	-11	.	0.05
COc1ccccc1N1CCN(C/C(O)=C(\C#N)c2nc(-c3ccccc3)cs2)CC1	2	-2	-42	1	5	3.2*
c1ccc(-n2ncc3c(N4CCN(c5ccccn5)CC4)nc(N4CCCCCC4)nc32)cc1	7	0	.	16	1	4.1*
CC1(C)c2ssc(=S)c2-c2ccccc2N1C(=O)CSC1=NCCS1	34*	-5	58	39	-4	.
CCOC(=O)N1CCC(N2CCN(S(=O)(=O)c3ccc(C)cc3)CC2)CC1	-5	1	67*	23	1	-0.39
Fc1ccccc1/C=N/Nc1nc(-c2ccccn2)nc2ccccc12	-8	.	.	-25	.	?
Cc1cc(OC(=O)c2cc(Cl)nc3ccccc23)ccc1Cl	-9	3	-46	-10	3	.
CCCCn1c(N)c(NCC(C)C)c(=O)[nH]c1=O	-1	8	.	-23	2	-0.33
O=C(COC(=O)c1cc2ccccc2cc1O)NC(=O)NCc1ccco1	-29	21*	.	-15	.	0.47
SMILES	NPY2 pot ag	NPY Y1 blocker	Insulin prom inh	NPY-Y1 PAM-ag	NPY Y2 blocker	Ins promoter up
COc1cccc(CN2CCC(N(CCc3ccccc3)Cc3ccccc3)CC2)c1OC	-1	35*	7	-30	31*	-0.27
N#Cc1cc(-c2ccccc2)nnc1Oc1ccccc1Cl	-11	0	14	-9	-1	0.09
CCn1cc(C2=NC(C)CO2)c2ccccc21 (configuration not stated)	-24	3	84*	-44	2	.
C/C(Cn1nnc2ccccc21)=N\NC(=O)c1ccc(Br)cc1	-11	0	-47	-20	.	0.15
COc1ccc(C(=O)C(CN2CCCC2)c2ccccc2)cc1 (configuration not stated)	-8	3	.	-12	1	-2
CNC(=S)N(CCc1c(C)[nH]c2ccc(C)cc12)Cc1cccs1	31*	-9	-82	43*	.	-1.1
O=C(NCCNS(=O)(=O)c1ccccc1)c1cc(OCC(F)(F)F)ccc1OCC(F)(F)F	-12	-4	-23	8	-1	-1.3
CC(C)CN1C(=O)/C(=C/c2c(N3CCc4ccccc4C3)nc3ccccn3c2=O)SC1=S	15	.	.	9	.	17*
CCNc1nc(Oc2ccc(=O)[nH]n2)nc(N2CCOCC2)n1	-3	1	75*	-13	1	.
CCOC(=O)CCCNC(=O)COC(=O)c1cccc(F)c1	-9	5	-57	-5	.	0.51
CCOC(=O)c1cc(-c2ccc3c(c2)OCCO3)nc2c1c(C)nn2CCC#N	-11	6	-6	-18	4	-2.5
O=[N+]([O-])c1cccc(-c2nc3ccc([N+](=O)[O-])cc3[nH]2)c1	1	3	92*	6	.	-1.7
Cc1[nH]c2ccccc2c1SCC(=O)O	5	5	12	-4	3	0.02
CCOC(=O)Cn1c(S(=O)(=O)Cc2ccc(F)cc2)nc(-c2ccccc2)c1-c1ccccc1	-10	38*	-36	12	26*	.
CCCC(=Nc1ccccc1OC)C1=C(O)CC(c2ccccc2)CC1=O (configuration not stated)	-6	1	33	6	3	0.42
COc1ccc(/C=C/C(=O)CC(O)(c2ccccc2)C(F)(F)F)cc1 (configuration not stated)	9	11	85*	9	1	-0.69
Cc1nc2ccc(S(=O)(=O)NCC(=O)N3CCCC(C)C3)cc2s1 (configuration not stated)	0	-7	73*	8	0	-0.35
COc1ccc(C(c2nnnn2Cc2ccccc2)N2CCN(C(=O)c3ccco3)CC2)cc1 (configuration not stated)	3	2	.	8	3	-1.3
CC1=Nn2c(nnc2-c2ccccc2Cl)SC1	6	-3	88*	6	4	-0.43
COc1ccc2c(c1)CCCC21NC(=O)NC1=O (configuration not stated)	9	2	39	2	0	0.2
CCCCN1C=CC(=C2C(=O)c3ccccc3C2=O)C=C1	-6	-5	20	-8	.	-0.4
COc1cc2c(cc1OC)C(C)N(C(=O)c1cc3c(=O)oc4ccc(C)cc4c3s1)CC2 (configuration not stated)	-15	5	-25	-4	4	-1.3
COc1cc(/C=C(\C#N)c2nc3ccccc3s2)cc([N+](=O)[O-])c1O	13	0	-75	17	.	0
